The record followed here is ChEMBL document CHEMBL3351557, “Discovery of Potent and Simplified Piperidinone-Based Inhibitors of the MDM2-p53 Interaction” (ACS Med Chem Lett, 2014).

Activity calls are given as the source filed them. The rule behind the calls is not given here.

A short description of series [1]: Clearance in mouse at 1 mg/kg, iv. In kind it is ADME, organism-based. More on the design: dose 1 mg/kg, route intravenous. To be noted: in vivo.
Series [2] concerns SJSA-1. As to the kind of experiment: Increase in p21 mRNA expression in tumor of human SJSA1 cells xenografted athymic nude mouse at 50 to 200 mg/kg, po administered as single dose 2 weeks post implantation relative to vehicle-treated control. In kind it is functional, organism-based. Put shortly:
(§1)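 SJSA-1 osteosarcoma cells were implanted in mice 2 weeks before a single oral dose (100 or 200 mg/kg in one study; 50, 100 or 200 mg/kg in another). Tumour p21 mRNA, a p53 transcriptional target, was measured at several times after dosing and expressed relative to vehicle-treated controls.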

A short description of series [3]: Clearance in rat at 0.5 mg/kg, iv. More on the design: dose 0.5 mg/kg, route intravenous. In kind it is ADME, organism-based. To be noted: in vivo.
Series [4] can be described thus: Clearance in rat at 0.5 mg/kg, iv. The conditions noted are these: in vivo.
The nature of series [5]: Oral bioavailability in rat at 2 mg/kg. The series is classed as ADME, organism-based. To be noted: in vivo.
Series [6] has as its system SJSA-1. The series is described as follows: Increase in p21 mRNA expression in tumor of human SJSA1 cells xenografted athymic nude mouse compound administered as single oral dose 2 weeks post implantation measured 4 to 8 hrs post dose relative to vehicle-treated control. The series is classed as functional. Put shortly:
as §1

Series [7] is described as follows: Intrinsic clearance in rat hepatocytes assessed per million cells. In kind it is ADME, cell-based, Hepatocyte. The conditions noted are these: read-out: CLH.
A short description of series [8]: Oral bioavailability in mouse at 5 mg/kg. The series is classed as ADME, organism-based. The conditions noted are these: in vivo.
Series [9] has as its target T1, Tumour suppressor p53/oncoprotein Mdm2 (Homo sapiens, UniProt Q00987). The series is described as follows: Inhibition of human MDM2 (1-188 aa) -p53 (1-83 aa) interaction expressed in Escherichia coli after 18 hrs by HTRF assay. In general terms: Time-resolved FRET reads energy transfer from a long-lived donor to a nearby acceptor.
Series [10] concerns the target T1, Tumour suppressor p53/oncoprotein Mdm2. As to the kind of experiment: Inhibition of human MDM2 (1-188 aa) -p53 (1-83 aa) interaction expressed in Escherichia coli after 18 hrs by HTRF assay in presence of 15% human serum.
Series [11] has as its system SJSA-1. The series is described as follows: Antiproliferative activity against human SJSA1 cells after 3 days by EdU incorporation-based HCS assay in presence of 10% human serum. To be noted: SJSA-1, 72 h. The series is classed as functional, cell-based.
For series [12], the system named is SJSA-1. As to the kind of experiment: Increase in p21 mRNA expression in tumor of human SJSA1 cells xenografted athymic nude mouse at 100 mg/kg, po as single dose administered 2 weeks post implantation measured 4 hrs post dose relative to vehicle-treated control. Further details: dose 100 mg/kg. In kind it is functional, organism-based. Put shortly: as §1
Series [13] concerns SJSA-1. The series is described as follows: Antitumor activity against human SJSA1 cells xenografted in athymic nude mouse assessed as tumor growth inhibition at 50 mg/kg, po bid administered 2 weeks post implantation relative to vehicle-treated control. To be noted: SJSA-1, po, 336 h, read-out: TGI. A general note: In xenograft studies the graft and the host belong to different species.

Series [14] deals with SJSA-1. As to the kind of experiment: Antitumor activity against human SJSA1 cells xenografted in athymic nude mouse assessed as tumor growth inhibition at 100 mg/kg, po qd administered 2 weeks post implantation relative to vehicle-treated control. The conditions noted are these: SJSA-1, po, 336 h, read-out: TGI.
In series [15] the test system is Mus musculus. As to the kind of experiment: Toxicity in human SJSA1 cells xenografted athymic nude mouse assessed as body weight loss at 100 mg/kg, po bid administered 2 weeks post implantation. The series is classed as organism-based, SJSA-1. Further details: dose 100 mg/kg, route oral. The conditions noted are these: in vivo, 336 h. In short, it runs like this: (§2)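 Female athymic nude mice were implanted subcutaneously with 5 × 10⁶ SJSA-1 cells. Oral gavage of vehicle or compound (50, 100 or 200 mg/kg QD; 50 or 100 mg/kg BID) began on day 14, when tumours were about 200 mm³. There were 10 mice per group, and tumours were measured twice weekly.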

In series [16] the test system is Mus musculus. The series is described as follows: Toxicity in human SJSA1 cells xenografted athymic nude mouse assessed as body weight loss at 200 mg/kg, po qd administered 2 weeks post implantation. The series is classed as organism-based, SJSA-1. More on the design: dose 200 mg/kg, route oral. To be noted: in vivo, 336 h. In short, it runs like this: as §2
Series [17] is described as follows: Half life in rat at 0.5 mg/kg, iv. In kind it is ADME, organism-based. Further details: dose 0.5 mg/kg, route intravenous. The conditions noted are these: in vivo.
A short description of series [18]: Half life in mouse. The series is classed as ADME, organism-based. To be noted: in vivo.
Series [19] in a line: Intrinsic clearance in human hepatocytes assessed per million cells. The conditions noted are these: read-out: CLH. The series is classed as ADME, cell-based, Hepatocyte.
Series [20] can be described thus: Bioavailability in rat at 0.5 mg/kg, iv. In kind it is ADME, organism-based. To be noted: in vivo.
A short description of series [21]: Clearance in mouse. In kind it is ADME, organism-based. The conditions noted are these: in vivo.

T1 sequence (P04637 whole entry, the tested form may be a part): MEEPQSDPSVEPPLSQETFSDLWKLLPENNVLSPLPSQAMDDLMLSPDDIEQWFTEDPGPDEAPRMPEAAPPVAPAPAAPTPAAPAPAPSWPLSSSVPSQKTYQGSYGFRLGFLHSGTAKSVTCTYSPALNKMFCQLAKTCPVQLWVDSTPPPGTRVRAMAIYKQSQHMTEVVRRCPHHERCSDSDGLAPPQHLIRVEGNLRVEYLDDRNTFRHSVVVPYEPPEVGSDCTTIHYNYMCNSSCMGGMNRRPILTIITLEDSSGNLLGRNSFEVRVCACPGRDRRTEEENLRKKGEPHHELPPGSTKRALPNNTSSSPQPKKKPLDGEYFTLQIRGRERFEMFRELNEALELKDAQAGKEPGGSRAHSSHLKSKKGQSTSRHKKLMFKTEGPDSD
T1 sequence (Q00987 whole entry, the tested form may be a part): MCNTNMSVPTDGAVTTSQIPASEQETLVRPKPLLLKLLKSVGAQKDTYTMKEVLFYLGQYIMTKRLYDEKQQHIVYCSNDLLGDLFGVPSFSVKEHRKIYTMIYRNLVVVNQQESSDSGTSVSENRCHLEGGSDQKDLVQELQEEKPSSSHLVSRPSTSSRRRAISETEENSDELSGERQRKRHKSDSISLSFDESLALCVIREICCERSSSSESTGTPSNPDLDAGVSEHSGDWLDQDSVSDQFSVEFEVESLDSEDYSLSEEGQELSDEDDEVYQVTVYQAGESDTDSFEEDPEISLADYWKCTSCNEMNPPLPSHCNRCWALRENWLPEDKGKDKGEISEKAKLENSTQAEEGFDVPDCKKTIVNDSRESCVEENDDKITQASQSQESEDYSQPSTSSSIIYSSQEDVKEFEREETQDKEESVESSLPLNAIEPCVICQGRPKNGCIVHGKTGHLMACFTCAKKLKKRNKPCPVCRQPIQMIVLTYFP

On to `CCC(CC)N1C(=O)[C@@](C)(CC(=O)O)C[C@H](c2cccc(Cl)c2)[C@H]1c1ccc(Cl)cc1`, for which the results for the clearance in series [1], in series [3] and in series [4] were 0.99 L/h/kg, 0.45 L/h/kg and 0.45 L/h/kg, respectively. For the same compound, the Activity entry with SJSA-1 [2] (TDE = time-dependent effect) is “tde”; in the series on SJSA-1 [6] it was “Dose-dependent effect”. For the same compound, the bioavailability in [5] is 38%; in series [8], 42%. Also, the hepatocyte CLint in [7] was 18.8 µL/min/1e6 cells.

For the compound `C[C@@H](c1ccccn1)N1C(=O)[C@@](C)(CC(=O)O)C[C@H](c2cccc(Cl)c2)[C@H]1c1ccc(Cl)cc1`, the results for the half-maximal inhibitory concentration (IC50) (in [9]; in [10]; in the series with SJSA-1 [11]) were 0.01 µM, 0.062 µM and 0.42 µM, respectively.

As for `CC[C@@H](c1cccc(C)n1)N1C(=O)[C@@](C)(CC(=O)O)C[C@H](c2cccc(Cl)c2)[C@H]1c1ccc(Cl)cc1`, the clearance in series [3] is 0.93 L/h/kg. In addition, in the series with SJSA-1 [11], the IC50 was determined as 0.28 µM.

As to `CC[C@@H]([C@H](C)OC)N1C(=O)[C@@](C)(CC(=O)O)C[C@H](c2cccc(Cl)c2)[C@H]1c1ccc(Cl)cc1`, the IC50 in the series with SJSA-1 [11] came to 0.143 µM.

Turning to `CC[C@@H]([C@@H]1CCCO1)N1C(=O)[C@@](C)(CC(=O)O)C[C@H](c2cccc(Cl)c2)[C@H]1c1ccc(Cl)cc1`, in the series on SJSA-1 [11], the IC50 is 0.123 µM.

Take `CC[C@@H](c1ccncc1)N1C(=O)[C@@](C)(CC(=O)O)C[C@H](c2cccc(Cl)c2)[C@H]1c1ccc(Cl)cc1`: the IC50 in the series with SJSA-1 [11] came out at 0.46 µM.

Regarding `CC(C)N1C(=O)[C@@](C)(CC(=O)O)C[C@H](c2cccc(Cl)c2)[C@H]1c1ccc(Cl)cc1`, the clearance was 1.03 L/h/kg in series [1], 1.04 L/h/kg in [3] and 1.04 L/h/kg in series [4]. The outcome in the series with SJSA-1 [2], with SJSA-1 [12] and in the series with SJSA-1 [6] was Active. Moreover, the bioavailability was determined as 48% in [5] and 32% in series [8]. For the same compound, in the series with SJSA-1 [13], the inhibition in vivo at 50 mg/kg came to 82%. The IC50 with SJSA-1 [11] was determined as 0.38 µM. Moreover, the inhibition in vivo at 100 mg/kg in the series with SJSA-1 [14] stood at 96%. Further, the hepatocyte CLint in [7] was found to be 8.5 µL/min/1e6 cells. Further, the Activity result in the series with Mus musculus [15] and with Mus musculus [16] was “Toxic” each time.

As for `CC(C)[C@@H](c1ccccn1)N1C(=O)[C@@](C)(CC(=O)O)C[C@H](c2cccc(Cl)c2)[C@H]1c1ccc(Cl)cc1`, the IC50 in the series with SJSA-1 [11] was found to be 0.29 µM.

As for `CC[C@@H](c1ccccn1)N1C(=O)[C@@](C)(CC(=O)O)CC(c2cccc(Cl)c2)[C@H]1c1ccc(Cl)cc1` (single isomer, unassigned), the half-life in series [17] is 3.5 h; in [18], 1.9 h. Also, the hepatocyte CLint in series [19] was 7 µL/min/1e6 cells; in series [7], 13 µL/min/1e6 cells. For the same compound, in [20], the bioavailability was 79%. The clearance in series [21] is 3.1 L/h/kg. For the same compound, the IC50 in the series with SJSA-1 [11] turned out to be 0.43 µM.

In the case of `CC[C@@H](c1ccc(C)cn1)N1C(=O)[C@@](C)(CC(=O)O)CC(c2cccc(Cl)c2)[C@H]1c1ccc(Cl)cc1` (single isomer, unassigned), the figures for the IC50 (in series [9]; in [10]; in the series with SJSA-1 [11]) were 0.007 µM, 0.123 µM and 0.9 µM, respectively.

Take `CC[C@@H](c1cccc(C2CC2)n1)N1C(=O)[C@@](C)(CC(=O)O)CC(c2cccc(Cl)c2)[C@H]1c1ccc(Cl)cc1` (single isomer, unassigned): in the series with SJSA-1 [11], the IC50 amounted to 1.82 µM.

In the case of `CC[C@@H](c1cc(C)ccn1)N1C(=O)[C@@](C)(CC(=O)O)C[C@H](c2cccc(Cl)c2)[C@H]1c1ccc(Cl)cc1`, the IC50 in series [9] stood at 0.006 µM; in series [10], 0.06 µM; in the series on SJSA-1 [11], 0.89 µM.

In the case of `CC[C@@H](c1ncccn1)N1C(=O)[C@@](C)(CC(=O)O)C[C@H](c2cccc(Cl)c2)[C@H]1c1ccc(Cl)cc1`, the IC50 in the series with SJSA-1 [11] was 0.42 µM.

As to `CC[C@@H](c1ncccc1C)N1C(=O)[C@@](C)(CC(=O)O)C[C@H](c2cccc(Cl)c2)[C@H]1c1ccc(Cl)cc1`, the IC50 in [9] came to 0.005 µM; in series [10] it was 0.183 µM; with SJSA-1 [11], 0.31 µM.

In the case of `C[C@]1(CC(=O)O)C[C@H](c2cccc(Cl)c2)[C@@H](c2ccc(Cl)cc2)N(c2ccccc2)C1=O`, the IC50 came out at 0.004 µM in series [9] and 0.055 µM in series [10]. For the same compound, the clearance in series [3] was 2.45 L/h/kg.

Regarding `CC[C@@H](c1cnco1)N1C(=O)[C@@](C)(CC(=O)O)C[C@H](c2cccc(Cl)c2)[C@H]1c1ccc(Cl)cc1`, the IC50 was 0.008 µM in series [9], 0.036 µM in series [10] and 0.84 µM in the series on SJSA-1 [11].

`CCC[C@@H](c1ccccn1)N1C(=O)[C@@](C)(CC(=O)O)C[C@H](c2cccc(Cl)c2)[C@H]1c1ccc(Cl)cc1`: the half-life in series [17] was 6.9 h. Besides, the clearance in [3] was 0.2 L/h/kg. In addition, in the series with SJSA-1 [11], the IC50 was 0.99 µM.

Regarding `C[C@]1(CC(=O)O)C[C@H](c2cccc(Cl)c2)[C@@H](c2ccc(Cl)cc2)N(c2ccccn2)C1=O`, the IC50 in [9] came out at 0.013 µM; in series [10] it was 0.122 µM. This compound also had a clearance in series [3] of 2.16 L/h/kg.

Compound `CC[C@@H](c1cccc(Cl)n1)N1C(=O)[C@@](C)(CC(=O)O)C[C@H](c2cccc(Cl)c2)[C@H]1c1ccc(Cl)cc1` had a clearance in series [3] of 1.2 L/h/kg. Further, in the series on SJSA-1 [11], the 50% inhibitory concentration (IC50) was found to be 0.21 µM.

One may read the clearance as the volume of plasma or blood freed of the substance per unit of time. What is called bioavailability is dose-corrected exposure relative to a reference, in per cent. What is called IC50 is the concentration needed to halve the response being measured. In general, half-life refers to how long it takes for the measured level to halve. A low value points to rapid decline.
